# Source: PubChem
# Compounds with a hit are over-represented: about 2.7% of the library has one in this group of screens.
# ARFGAP1 inhibitor: inhibits rat ARF GTPase activating protein 1; Q62848; inhibition, % at 16.5 µM; 360,000 tested, 0.26% active; Arfgap1-stimulated ARF1 GTP hydrolysis, GDP FP detection;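 active means inhibition above a per-plate limit, mean inhibition of low control wells plus 3 SD, cut at about 25% in these data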;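 further: 0% = DMSO wells with enzyme and 100% = wells lacking Arfgap1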
# Target sequence (Q62848 1-136 limits assumed): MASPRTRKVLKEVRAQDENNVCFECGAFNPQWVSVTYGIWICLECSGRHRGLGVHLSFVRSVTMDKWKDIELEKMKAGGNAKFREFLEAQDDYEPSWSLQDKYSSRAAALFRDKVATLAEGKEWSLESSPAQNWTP
#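 Material – truncated rat Arfgap1 GAP domain · Buffer or medium – HEPES-based buffer, pH 7.5 · Reagent – human ARF1(Δ1-17)-GTP substrate · Dosing – 16.5 µM single point, 1.26% DMSO · Schedule – GTP hydrolysis reaction 2 h at 25 °C · Technique – GDP detection by fluorescence polarization · Benchmarks – No-Arfgap1 wells (100%) versus DMSO full-reaction wells (0%) · Repeats – single replicate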
# PAFAH1B2 inh: blocks human PAF acetylhydrolase 1b catalytic subunit 2. recombinant PAFAH1B2, FP-rhodamine activity probe, fluorescence polarization. P68402. 340,000 tested, 1.2% active. inhibition, % at 3.39 µM;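 active means inhibition above the mean of all tested compounds plus 3 SD, cut at about 24% in these data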;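 further: 0% = enzyme with DMSO and 100% = wells lacking PAFAH1B2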
# Target sequence (P68402 whole entry, looked up): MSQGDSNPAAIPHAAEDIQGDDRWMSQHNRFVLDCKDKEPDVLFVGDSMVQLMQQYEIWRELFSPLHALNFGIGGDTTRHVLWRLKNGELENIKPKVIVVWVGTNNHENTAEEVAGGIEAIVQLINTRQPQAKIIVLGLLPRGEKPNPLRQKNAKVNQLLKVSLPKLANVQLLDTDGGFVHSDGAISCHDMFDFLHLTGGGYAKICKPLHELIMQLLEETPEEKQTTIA
# PAFAH1B3 inh: PAFAH1B3 (human) inhibition. 340,000 tested, 0.28% active. AID 492972. recombinant PAFAH1B3, FP-rhodamine probe, fluorescence polarization. inhibition, % at 3.39 µM;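 active means inhibition above the screen-wide average of all tested compounds plus 3 SD, cut at about 25% in these data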;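 further: 0% = enzyme with DMSO only and 100% = wells lacking PAFAH1B3 protein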
# Target sequence (Q15102 whole entry, looked up): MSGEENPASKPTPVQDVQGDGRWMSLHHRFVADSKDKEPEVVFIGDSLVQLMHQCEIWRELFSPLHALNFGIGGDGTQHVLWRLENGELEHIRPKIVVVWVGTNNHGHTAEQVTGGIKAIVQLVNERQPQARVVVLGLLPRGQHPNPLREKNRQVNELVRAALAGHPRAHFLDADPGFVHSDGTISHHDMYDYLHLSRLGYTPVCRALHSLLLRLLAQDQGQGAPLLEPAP
# ASAP1 GAP inh: inhibitors of human ASAP1 ArfGAP activity; inhibition, % at 16.5 µM; ASAP1-stimulated ARF1 GTP hydrolysis, GDP FP detection; Q9ULH1; 360,000 tested, 0.19% active; AID 624377; in the data active means inhibition above about 25%;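 further: 0% = vehicle with enzyme and substrate and 100% = no enzyme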
# pPAFAH FP inh: inhibitors of human plasma PAF acetylhydrolase (pPAFAH); Q13093; recombinant pPAFAH, FP-rhodamine probe fluorescence polarization; inhibition, % at 3.39 µM; 330,000 tested, 1.5% active; AID 463082;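 active means inhibition above the mean inhibition across the screen plus 3 SD, cut at about 25% in these data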;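 further: inhibitors block binding of the rhodamine activity-based probe so polarization drops; 0% = enzyme with DMSO and 100% = wells lacking pPAFAH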
# PAFAH2 FP inh: inhibitors of human PAFAH2. inhibition, % at 3.39 µM. Q99487. 340,000 tested, 0.99% active. recombinant PAFAH2, FP-rhodamine activity probe, fluorescence polarization;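 active means inhibition above the mean over all tested compounds plus 3 SD, cut at about 30% in these data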;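 further: inhibitors block probe labeling of enzyme so polarization drops; 0% = enzyme with DMSO and 100% = wells lacking PAFAH2 protein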
# The depositor's hits bear a star; nt = not tested or not shown.
SMILES,ARFGAP1 inhibitor,PAFAH1B2 inh,PAFAH1B3 inh,ASAP1 GAP inh,pPAFAH FP inh,PAFAH2 FP inh
CCOc1ncccc1C(=O)OCC(=O)Nc1ccc(C(C)C)cc1,2.2,-2.1,5.8,0.7,29.8*,51.4*
COc1ccccc1/C=C/C=N/NC(=O)c1cc(-c2ccco2)[nH]n1,12.9,nt,nt,16.2,29.5*,nt
O=C(O)c1cccc(S(=O)(=O)Nc2ccc(N3CCCCC3)cc2)c1,2.7,4.7,15.7,-13.8,26.7*,-1.8
Cc1cc2oc(C(=O)N3CCN(Cc4ccccc4)CC3)c(C)c2cc1C,3.1,4.8,-0.4,9.7,25.6*,0.6
CCOC(=O)Cc1csc(SCC(=O)Nc2nccs2)n1,-0.9,6.5,5.1,0.8,2.1,0.5
COc1ccccc1CNC(=O)c1n[nH]c2ccccc12,8.2,-0.5,-1.0,22.0,27.8*,2.1
Cc1ccc(NS(=O)(=O)c2ccc(CCC(=O)NCc3ccccn3)cc2)cc1,1.1,7.2,-2.8,-6.6,31.9*,3.4
COc1cccc(N=c2oc3cc(O)ccc3cc2C(=O)NCC2CCCO2)c1 (stereo not drawn),-0.1,4.1,6.6,1.7,24.8*,11.0
COc1ccc(CNC(=O)C[C@H]2C[C@H](C(=O)N3CCCCC3)[C@@]3(CCc4ccccc4)c4[nH]c5ccc(Cl)cc5c4CCN3C2=O)cc1OC,1.3,1.1,7.0,13.3,1.6,-10.2
O=[N+]([O-])c1cc(-c2csc(NCCc3nc4cc(C(F)(F)F)ccc4n3CCCO)n2)ccc1Cl,7.3,32.3*,-0.7,13.6,13.3,-3.7
COc1ccc(/C=C/C(=O)OCC(=O)NC2CCCCCC2)cc1,-5.2,nt,nt,0.8,nt,nt
CC1(C(=O)O)CCCN(C(=O)C2(c3ccc(Cl)cc3)CCCC2)C1 (stereo not drawn),-7.0,nt,nt,-1.9,nt,nt
COc1ccccc1N=c1oc2cc(O)ccc2cc1C(=O)NCC1CCCO1 (stereo not drawn),-6.4,1.2,7.1,0.6,26.2*,0.0
C/C(COc1ccccc1)=N\NC(=O)c1nnn(-c2nonc2N)c1CSc1ccc(C)cc1,0.1,nt,nt,-11.7,nt,nt
CCOc1cc(/C=C(/C#N)c2nc3ccccc3[nH]2)ccc1OCc1ccc(C(=O)O)o1,8.9,8.4,10.9,9.6,4.6,-0.8
COc1ccc(C(C#N)=Cc2cc(OC)c(OC)c(OC)c2)cc1,1.9,nt,nt,-3.2,nt,nt
O=c1c2c(nc3cc(-c4ccc(Cl)cc4)[nH]n13)CCS2,-2.8,31.6*,4.8,1.2,16.1,20.3
CCC(C)(C)C1CCC2(CC1)NC(=O)N(CC(=O)NCCOc1ccccc1)C2=O (stereo not drawn),7.5,28.5*,11.5,-1.7,-5.6,9.5
COc1ccc(NC(=O)c2ccccc2NS(=O)(=O)c2ccc(C)cc2)c([N+](=O)[O-])c1,-5.1,-1.5,9.8,16.3,16.3,12.6
O=C(OCCCN=C1NS(=O)(=O)c2ccccc21)c1cccs1,-9.1,1.4,11.8,-6.5,3.0,4.6
COC(=O)c1ccc(CN2C(=O)[C@]3(OCCC=C[C@H]3C)c3cc(OC)ccc32)cc1,-11.0,nt,nt,-6.8,nt,nt
O=C(CSc1nnc(COc2ccc(Cl)cc2)o1)N(c1ccccc1)C1CCS(=O)(=O)C1 (stereo not drawn),11.0,nt,nt,-2.3,nt,nt
O=C(O)c1ccccc1NS(=O)(=O)c1ccc(N/N=C/c2cccc(O)c2O)c([N+](=O)[O-])c1,-28.1,44.0*,47.9*,11.4,nt,63.3*
CNc1ccccc(C(=O)/C=C/c2ccccc2OC)c1=O,-3.8,4.0,17.7,-3.0,27.8*,15.3
N#Cc1ccc(CSc2nc(N)cc(=O)[nH]2)cc1,-2.7,18.9,6.2,-7.3,4.3,-0.3
SMILES,ARFGAP1 inhibitor,PAFAH1B2 inh,PAFAH1B3 inh,ASAP1 GAP inh,pPAFAH FP inh,PAFAH2 FP inh
Cc1nc(N2CCCCC2)sc1C(=O)c1ccc(SCCO)c([N+](=O)[O-])c1,5.4,1.9,5.6,4.9,27.2*,1.4
Cc1c(C(=O)NCc2ccc([N+](=O)[O-])cc2)sc(=O)n1Cc1ccc(-c2ccccc2)cc1,-3.3,nt,nt,3.1,nt,nt
COc1ccc2ccccc2c1CN1CCN(c2ncc(Cc3ccccc3)cn2)CC1,2.6,nt,nt,0.1,nt,nt
Cc1nn(C)c(Oc2ccccc2)c1CCNS(=O)(=O)c1ccc(Cl)cc1,-5.6,24.8*,2.6,-3.6,11.0,20.8
CCCC#C/C(CCC)=C1\c2ccccc2C(=O)N1c1ccccc1,-0.7,nt,nt,-3.8,nt,nt
O=C(Oc1oc(-c2ccco2)nc1C=Nc1ccc(Cl)cc1)c1ccco1,2.7,8.5,11.2,-9.5,26.4*,48.3*
CCOC(=O)c1ccc(NC(=O)C2CCN(C(=O)c3ccc(OC)c(OC)c3)CC2)cc1,1.9,3.5,-2.9,4.6,29.1*,-0.6
CCOc1ccc(S(=O)(=O)N2CCCCC2)cc1NC(=O)CN1C(=O)NC(C)(c2ccc(C)cc2)C1=O (stereo not drawn),nt,0.6,1.9,nt,27.2*,6.3
O=C(N/N=C/c1ccc(F)cc1)c1cc(-c2ccco2)nc2ccccc12,-1.8,-1.9,13.0,-1.3,30.4*,5.2
COc1ccc2c(/C=N/Nc3ccc(C(=O)O)cc3)c[nH]c2c1,0.0,-1.4,6.3,16.9,27.8*,-3.5
CC1(c2ccc3ccccc3c2)NC(=O)N(CC(=O)Nc2cccc(S(=O)(=O)N3CCOCC3)c2)C1=O (stereo not drawn),1.8,-2.2,-7.6,18.3,33.3*,-10.0
CC(=O)Nc1ccc(C=NNc2ccc([N+](=O)[O-])cc2S(=O)(=O)Nc2ccccc2C(=O)O)cc1,7.2,3.5,2.1,5.1,26.1*,1.4
COc1ccc(NC(=O)COC(=O)C23CC4CC(CC(O)(C4)C2)C3)cc1Cl,-2.9,8.1,11.9,-0.3,-3.9,20.3
Cc1ccc(/C=C2/C(=N)N3N=C(CC(=O)N4CCCC4)SC3=NC2=O)cc1,-10.6,6.0,2.1,-6.0,25.0*,7.9
COc1ccc(CNS(=O)(=O)c2ccc3c(c2)N(C(C)=O)CCO3)cc1,-3.7,9.7,4.3,-15.5,5.8,-6.9
Cc1cc(C)c(CN2CCN(C(=O)Cn3cnc(C(=O)Nc4ccc(C)c(C)c4)n3)CC2)c(C)c1,1.2,1.4,2.5,8.7,7.5,-5.4
CCCC(=O)NC(c1ccco1)c1cc(Cl)c2cccnc2c1O (stereo not drawn),-0.3,5.5,12.4,5.2,29.8*,-3.4
O=C(Cc1ccc(Br)cc1)Nc1ncc([N+](=O)[O-])s1,11.0,35.1*,12.2,8.9,15.2,11.3
CN(C)c1ccc(N2C(=O)CC(c3ccccc3)CC2=O)cc1,1.6,1.4,0.8,-9.8,-0.9,0.4
CC(=O)Nc1ccc(S(=O)(=O)NC(C)CCc2ccccc2)cc1 (stereo not drawn),1.2,11.8,1.9,2.0,4.7,2.2
